Where two headings read alike, the source gives them in different places.
Experiments:
[1] = tested on: patients with mCRPC; settings: sequence of ENZ followed by AA, cited from earlier work
[2] = tested on: patients with CRPC; settings: phase 1 study, once daily dosing; cited from earlier work
[3] = tested on: patients with mCRPC previously treated with enzalutamide; test: Phase 2 open label study: PSA response, time to progression, overall survival; format: in vivo, human
Procedure, shortened: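 Open-label trial in men aged 18 or older with progressive mCRPC after more than three 28-day enzalutamide cycles, split into pre- and post-docetaxel cohorts. Oral dosing without routine steroids: 150 mg twice daily titrated to 450 mg twice daily, later amended to 750 mg, then 600 mg, once daily. PSA response was a ≥50% drop from baseline at 12 weeks (PCWG2). Radiographic progression by modified RECIST 1.1. Kaplan-Meier time to progression and overall survival.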

[4] = tested on: patients with CRPC; settings: cited from earlier work; for PSA response rate: treatment naïve patients, daily cumulative doses of 600 mg or greater
[5] = tested on: CRPC cell lines MR49F, MDA-PCA-133, LNCaP; settings: MDA-PCA-133, LNCaP (AR F876L, H874Y, T877A); cited from earlier work
[6] = tested on: patients with mCRPC previously treated with enzalutamide; test: Toxicity evaluation, adverse events graded by CTCAE version 4.0; format: in vivo, human
Procedure, shortened: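 Adverse events in enrolled mCRPC patients were graded per NCI CTCAE v4.0 during oral dosing: twice-daily titration to 450 mg, later 750 mg or 600 mg once daily. A related Grade 3 event held treatment until recovery to Grade 1 or baseline. Investigator-discretion reductions were allowed for low-grade events. Drug was stopped for Grade 4 events, a delay over 6 weeks, or more than 2 reductions.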

[7] = Pharmacokinetic analysis, plasma concentrations by LC-MS/MS, noncompartmental; format: in vivo, human; settings: for half-life / Cmax / Tmax / Vd/F: male, human, plasma; for Vd/F: Vz/F
[8] = tested on: enzalutamide-resistant cell lines (e.g. C4–2, C4–2B, MR49C, MR49F); settings: established enzalutamide-resistant cell lines; cited from earlier work
[9] = tested on: CYP17 lyase; settings: cited from earlier work
[10] = N = 17, attribution at least possible
[11] = 600 mg oral, C1D1 (n=4), first dose
[12] = 600 mg oral, C2D1 (n=4), steady-state
[13] = 750 mg oral, C1D1 (n=3), first dose
[14] = 750 mg oral, C2D2 (n=l), steady-state
[15] = po, 600 mg, 600 mg oral, C1D1 (n=4), first dose
[16] = po, 600 mg, 600 mg oral, C2D1 (n=4), steady-state
[17] = po, 750 mg, 750 mg oral, C1D1 (n=3), first dose
[18] = po, 750 mg, 750 mg oral, C2D2 (n=l), steady-state

CC(=O)O[C@H]1CC[C@@]2(C)C(=CC[C@@H]3[C@@H]2CC[C@]2(C)C(c4cccnc4)=CC[C@@H]32)C1 [AA, abiraterone acetate]
PSA response rate ([1]; ref 39): 3% | PSA response rate ([1]; ref 40): 8%

CC(C)[C@](O)(c1ccc2cc(OC(F)F)c(OC(F)F)cc2c1)c1c[nH]nn1 [Seviteronel]
patients experiencing fatigue [2]: 71% | patients with blurry vision [2]: 33% | patients with dizziness [2]: 52% | rate of significant PSA response (≥ 50% decrease in baseline serum PSA) ([3]; all 17 patients, after 12 weeks of seviteronel, PCWG2 criteria): 6% | patients having documented PSA progression per PCWG2 ([3]; of 17 patients): 8 patients | minimal decline in PSA ([3]; one patient, pre-chemotherapy cohort, 750 mg once daily reduced to 450 mg once daily, after 11 weeks): 15% | PSA declines of 50% or greater ([4]; 450 mg twice daily, patients who had previously received ENZ): 2 of 7 | response rate ([4]; pre-treated patients, Phase I study once daily dosing): 0% | PSA response rate ([4]; once daily dosing (N=9)): 33% | PSA response rate ([4]; twice daily dosing (N=26)): 11% | efficacy in in vivo models [5]: effective | Blurred Vision, All Grades (Gr 1–3) [6, 10]: 4 (24) No. Patients (%) | Blurred Vision, Grade 1 [6, 10]: 3 (18) No. Patients (%) | Blurred Vision, Grade 2 [6, 10]: 1 (6) No. Patients (%) | Blurred Vision, Grade 3 [6, 10]: 0 (0) No. Patients (%) | Concentration Impairment, All Grades (Gr 1–3) [6, 10]: 14 (82) No. Patients (%) | Concentration Impairment, Grade 1 [6, 10]: 9 (53) No. Patients (%) | Concentration Impairment, Grade 2 [6, 10]: 4 (24) No. Patients (%) | Concentration Impairment, Grade 3 [6, 10]: 1 (6) No. Patients (%) | Dizziness, All Grades (Gr 1–3) [6, 10]: 6 (35) No. Patients (%) | Dizziness, Grade 1 [6, 10]: 3 (18) No. Patients (%) | Dizziness, Grade 2 [6, 10]: 1 (6) No. Patients (%) | Dizziness, Grade 3 [6, 10]: 2 (12) No. Patients (%) | Edema (limbs), All Grades (Gr 1–3) [6, 10]: 3 (18) No. Patients (%) | Edema (limbs), Grade 1 [6, 10]: 2 (12) No. Patients (%) | Edema (limbs), Grade 2 [6, 10]: 1 (6) No. Patients (%) | Edema (limbs), Grade 3 [6, 10]: 0 (0) No. Patients (%) | Fall, All Grades (Gr 1–3) [6, 10]: 3 (18) No. Patients (%) | Fall, Grade 1 [6, 10]: 1 (6) No. Patients (%) | Fall, Grade 2 [6, 10]: 1 (6) No. Patients (%) | Fall, Grade 3 [6, 10]: 1 (6) No. Patients (%) | Fatigue, All Grades (Gr 1–3) [6, 10]: 11 (65) No. Patients (%) | Fatigue, Grade 1 [6, 10]: 3 (18) No. Patients (%) | Fatigue, Grade 2 [6, 10]: 8 (47) No. Patients (%) | Fatigue, Grade 3 [6, 10]: 0 (0) No. Patients (%) | Gait Disturbance, All Grades (Gr 1–3) [6, 10]: 3 (18) No. Patients (%) | Gait Disturbance, Grade 1 [6, 10]: 3 (18) No. Patients (%) | Gait Disturbance, Grade 2 [6, 10]: 0 (0) No. Patients (%) | Gait Disturbance, Grade 3 [6, 10]: 0 (0) No. Patients (%) | Hypotension, All Grades (Gr 1–3) [6, 10]: 4 (24) No. Patients (%) | Hypotension, Grade 1 [6, 10]: 1 (6) No. Patients (%) | Hypotension, Grade 2 [6, 10]: 2 (12) No. Patients (%) | Hypotension, Grade 3 [6, 10]: 1 (6) No. Patients (%) | Malaise, All Grades (Gr 1–3) [6, 10]: 3 (18) No. Patients (%) | Malaise, Grade 1 [6, 10]: 0 (0) No. Patients (%) | Malaise, Grade 2 [6, 10]: 3 (18) No. Patients (%) | Malaise, Grade 3 [6, 10]: 0 (0) No. Patients (%) | Nausea, All Grades (Gr 1–3) [6, 10]: 9 (53) No. Patients (%) | Nausea, Grade 1 [6, 10]: 7 (41) No. Patients (%) | Nausea, Grade 2 [6, 10]: 0 (0) No. Patients (%) | Nausea, Grade 3 [6, 10]: 2 (12) No. Patients (%) | Presyncope, All Grades (Gr 1–3) [6, 10]: 3 (18) No. Patients (%) | Presyncope, Grade 1 [6, 10]: 0 (0) No. Patients (%) | Presyncope, Grade 2 [6, 10]: 3 (18) No. Patients (%) | Presyncope, Grade 3 [6, 10]: 0 (0) No. Patients (%) | Tremor, All Grades (Gr 1–3) [6, 10]: 10 (59) No. Patients (%) | Tremor, Grade 1 [6, 10]: 9 (53) No. Patients (%) | Tremor, Grade 2 [6, 10]: 1 (6) No. Patients (%) | Tremor, Grade 3 [6, 10]: 0 (0) No. Patients (%) | Vomiting, All Grades (Gr 1–3) [6, 10]: 3 (18) No. Patients (%) | Vomiting, Grade 1 [6, 10]: 3 (18) No. Patients (%) | Vomiting, Grade 2 [6, 10]: 0 (0) No. Patients (%) | Vomiting, Grade 3 [6, 10]: 0 (0) No. Patients (%) | Grade 4 adverse events related to study treatment ([6]; in vivo): No Grade 4 adverse events related to the study treatment were reported | number of Grade 3 adverse events ([6]; in vivo): nine | Concentration impairment Grade 2 or higher ([6]; of 17 patients): 5 patients | patients with CNS toxicities that contributed to treatment discontinuation ([6]; of 17 patients): nine | diarrhea ([6]; patients receiving 750 mg once daily): not reported | tolerability ([6]; twice daily 450 mg or once daily 600/750 mg, without oral steroids): not generally well tolerated | AUC/D (dose-normalized) [7, 11]: 55.1 ± 7.21 mg·h/L/mg | Cmax/D (dose-normalized) [7, 11]: 6.77 ± 3.20 mg/L/mg | CL/F ([7]; 600 mg oral, C1D1 (n=4), first dose, Dose/AUCinf): 18.4 ± 2.50 L/h | AUC/D (dose-normalized) [7, 12]: 92.3 ± 9.94 mg·h/L/mg | Cmax/D (dose-normalized) [7, 12]: 7.76 ± 1.93 mg/L/mg | CL/F ([7]; 600 mg oral, C2D1 (n=4), steady-state, Dose/AUCtau): 10.9 ± 1.32 L/h | AUC/D (dose-normalized) [7, 13]: 58.9 ± 2.87 mg·h/L/mg | Cmax/D (dose-normalized) [7, 13]: 6.82 ± 2.54 mg/L/mg | CL/F ([7]; 750 mg oral, C1D1 (n=3), first dose, Dose/AUCinf): 17.0 ± 0.84 L/h | AUC/D (dose-normalized) [7, 14]: 84.6 mg·h/L/mg | Cmax/D (dose-normalized) [7, 14]: 7.53 mg/L/mg | CL/F ([7]; 750 mg oral, C2D2 (n=l), steady-state, Dose/AUCtau): 11.8 L/h | increase of dose-normalized steady-state AUCτ over first dose AUCINF ([7]; 6 patients, p=0.001): 61% | dose-normalized CMAX, mean ([7]; Cycle 1): 6.79 µg/L/mg | dose-normalized first dose AUCINF ([7]; first dose): 56.7 µg·h/L/mg | half-life ([7]; oral, mean first dose half-life, 48-hr sampling window, range 7.9 – 23.5 hr): 13.9 h | Cmax [7, 15]: 4070 ± 1920 ng/mL | Cmax [7, 16]: 4660 ± 1160 ng/mL | half-life ([7]; po, 600 mg, T1/2, 600 mg oral, C1D1 (n=4), first dose): 16.4 ± 4.78 h | half-life ([7]; po, 600 mg, T1/2, 600 mg oral, C2D1 (n=4), steady-state): 14.8 ± 5.94 h | Tmax [7, 15]: 2 h | Tmax [7, 16]: 5 ± 2.58 h | Vd/F [7, 15]: 438 ± 146 L | Vd/F [7, 16]: 229 ± 77.7 L | Cmax [7, 17]: 5110 ± 1900 ng/mL | Cmax [7, 18]: 5650 ng/mL | half-life ([7]; po, 750 mg, T1/2, 750 mg oral, C1D1 (n=3), first dose): 10.5 ± 4.35 h | half-life ([7]; po, 750 mg, T1/2, 750 mg oral, C2D2 (n=l), steady-state): 18.3 h | Tmax [7, 17]: 2 ± 1.7 h | Tmax [7, 18]: 2 h | Vd/F [7, 17]: 260 ± 121 L | Vd/F [7, 18]: 312 L | time to reach 97% steady-state ([7]; once daily dosing): 69.5 h | expected accumulation above first-dose ([7]; once daily dosing until steady-state): 43% | increase of steady-state dose-normalized CMAX over Cycle 1 ([7]; p=0.44): 20% | start of apparent monophasic elimination post dose ([7]; single oral dose 600mg or 750mg with food): 2 to 4 h | dose-normalized CMAX, mean ([7]; steady-state): 8.16 µg/L/mg | dose-normalized steady-state AUCτ ([7]; steady-state): 91.3 µg·h/L/mg | potency compared with AA [8]: more potent than AA | selectivity towards the CYP17 lyase over hydroxylase [9]: approximately 10 fold

— PMC7415516 (Clinical genitourinary cancer, 2020)
